Measured values from ChEMBL document CHEMBL3351586, “Diterpenes from a Chinese collection of the brown alga Dictyota plectens” (J Nat Prod, 2014).

Assays:
[1] = tested on: Human immunodeficiency virus 1; test: Antiviral activity against VSV-G protein pseudotyped HIV1 system in HEK293T cells assessed as reduction in p24 level after 48 hrs by ELISA; type: functional, organism-based; settings: Human immunodeficiency virus 1, HEK-293T
Outline: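 VSV-G-pseudotyped HIV used as a counter-screen to judge the specificity of HA-directed entry inhibitors.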

[2] = Antiinflammatory activity in mouse peritoneal macrophages assessed as inhibition of LPS-induced NO production at 10 uM; type: functional; settings: Peritoneal macrophage cell
HEK293 [3] = test: Cytotoxicity against HEK293 cells infected with VSV-G protein pseudotyped HIV1; type: cell-based; settings: Homo sapiens
[4] = Cytotoxicity against HEK293 cells infected with Influenza A virus (A/Viet Nam/1203/2004(H5N1)); type: cell-based; settings: human
Outline: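 Cytotoxicity measured on 293T cells and reported as CC50 (μmol/L).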

HEK293 [5] = test: Inhibition of Influenza A virus (A/Viet Nam/1203/2004(H5N1)) hemagglutinin-mediated entry in HEK293 cells compound pretreated with target cells for 15 mins prior infection measured 48 hrs post infection by luciferase reporter assay; type: cell-based
Outline: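 Entry screen: HIV-based pseudotype bearing H5N1 hemagglutinin (HA). Compounds tested at 30.0 μM. Value reported as percent inhibition of HA-mediated entry.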

[6] = Antiinflammatory activity in mouse peritoneal macrophages assessed as inhibition of LPS-induced NO production at 1 uM; type: functional; settings: Peritoneal macrophage cell

SMILES | IC50 [1] [µM] | inhibition at 10 µM [2] [%] | IC50 (HEK293 [3]) [µM] | CC50 [4] [µM] | inhibition (HEK293 [5]) [%] | inhibition at 1 µM [6] [%]
CC(=O)O[C@H]1C/C=C(\C)CC[C@@H]([C@H](C)CCC=C(C)C)[C@@H](O)/C=C/1C | 30.5 | < 50 | > 60 |  |  | 
C=C1C[C@H](O)[C@@H]([C@@](C)(O)CCC=C(C)C)[C@@H](O)[C@@H]2C(C)=CC[C@@H]12 |  | < 50 |  | > 60 | 50 | 
C/C1=C/CC/C(C)=C/C[C@@]2(C)CC[C@@](O)(C(C)C)[C@@H]2CC1=O (relative stereo) |  | < 50 |  | > 60 | 56 | 
C=C1CC[C@@H]([C@@](C)(O)CCC=C(C)C)[C@@H](O)[C@@H]2C(C)=CC[C@@H]12 | 24 | 90 | > 60 |  |  | < 50
CC(C)=CCC[C@@H](C)[C@H]1C2=C(C(=O)OC2)[C@H]2C[C@H]2[C@H](C)C[C@H]1O |  | < 50 |  | > 60 | 62 | 
CC(C)=CCC[C@@H](C)[C@@H]1[C@H](O)C/C(C)=C/C/C=C(/C=O)[C@H]1C=O |  | 86 |  | > 60 | 59 | < 50
C=C1C[C@@H](O)[C@@H]([C@H](C)CCC=C(C)C)[C@@H](O)[C@@H]2C(C)=CC[C@@H]12 | 26.1 | < 50 | > 60 |  |  | 
Cc1ccnc2c1NC(=O)c1cccnc1N2C1CC1 [NEVIRAPINE] | 0.05 |  |  |  |  | 
C=C1CC[C@@H](O)[C@@]2(C)C[C@@H](OC(C)=O)C3=C(C(C)C)CC[C@]3(C)C[C@]12O | 16.1 | < 50 | 53 |  |  | 
CC(=O)OC[C@@H]1/C(C=O)=C\C/C=C(\C)C[C@@H](O)[C@H]1[C@H](C)CCC=C(C)C | 21.9 | < 50 | > 60 |  |  | 
